Laboratory results published in ChEMBL document CHEMBL4152203, “Antiproliferative hydrogen sulfide releasing evodiamine derivatives and their apoptosis inducing properties” (Eur J Med Chem, 2018).
pIC50: −log10 of the molar value. The source made the active and inactive calls. The rule behind the calls is not given here.

How the values were obtained:
[1] = test system: HL-60; test: Antiproliferative activity against human HL60 cells after 72 hrs by MTT assay; format: functional, cell-based; conditions: HL-60, 72 h
In short: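 Cells seeded and pre-incubated 24 h at 37 °C, 5% CO2, then exposed to compounds for 72 h. MTT (5 mg/mL stock) added for 4 h, formazan dissolved in DMSO for 10 min at room temperature, absorbance read at 570 nm. 0.1% DMSO as negative and 5-FU as positive reference. IC50 derived from inhibition ratios; mean ± SD of three independent experiments.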

[2] = test system: HL-60; test: Cell cycle arrest in human HL60 cells assessed as accumulation at S phase at 0.6 uM after 48 hrs by propidium iodide/RNase A staining-based flow cytometric analysis (reference value: 24.06%); format: functional
[3] = test system: HL-60; test: Induction of apoptosis in human HL60 cells assessed as viable cells at 0.3 uM after 48 hrs by Annexin V-FITC/propidium iodide staining-based flow cytometric analysis (reference value: 95.56%); format: functional; conditions: HL-60, 48 h, read-out: Activity
[4] = test system: HL-60; test: Induction of apoptosis in human HL60 cells assessed as early apoptotic cells at 0.6 uM after 48 hrs by Annexin V-FITC/propidium iodide staining-based flow cytometric analysis (reference value: 1.11%); format: functional
[5] = test system: HL-60; test: Induction of apoptosis in human HL60 cells assessed as necrotic cells at 0.6 uM after 48 hrs by Annexin V-FITC/propidium iodide staining-based flow cytometric analysis (reference value: 0.02%); format: functional
[6] = test system: HL-60; test: Induction of apoptosis in human HL60 cells assessed as early apoptotic cells at 1.2 uM after 48 hrs by Annexin V-FITC/propidium iodide staining-based flow cytometric analysis (reference value: 2.31%); format: functional
[7] = test system: HL-60; test: Induction of apoptosis in human HL60 cells assessed as necrotic cells at 1.2 uM after 48 hrs by Annexin V-FITC/propidium iodide staining-based flow cytometric analysis (reference value: 0.02%); format: functional
[8] = test system: HL-60; test: Induction of apoptosis in human HL60 cells assessed as apoptotic cells after 48 hrs by Annexin V-FITC/propidium iodide staining-based flow cytometric analysis; format: functional, cell-based
[9] = test system: HL-60; test: Induction of mitochondrial membrane potential loss in human HL60 cells assessed as cell population with intact mitochondrial membrane potential at 0.3 uM after 48 hrs by JC1 staining-based flow cytometry analysis (reference value: 92.35%); format: functional
[10] = test system: HL-60; test: Induction of mitochondrial membrane potential loss in human HL60 cells assessed as cell population with mitochondrial membrane potential collapse at 0.6 uM after 48 hrs by JC1 staining-based flow cytometry analysis (reference value: 7.65%); format: functional
[11] = test system: HL-60; test: Induction of mitochondrial membrane potential loss in human HL60 cells assessed as cell population with intact mitochondrial membrane potential at 0.6 uM after 48 hrs by JC1 staining-based flow cytometry analysis (reference value: 92.35%); format: functional
[12] = test system: HL-60; test: Induction of apoptosis in human HL60 cells assessed as decrease in cyclin B1 protein expression level at 0.3 to 1.2 uM after 48 hrs by Western blot analysis; format: functional, cell-based
In short: (§1)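 HL-60 treated in triplicate with 0.3, 0.6 or 1.2 μM compound; exposure is 72 h in the methods and 48 h in the legend. Lysates were run on 10% SDS-PAGE, transferred to nitrocellulose, blocked in 5% milk, and probed overnight at 4 °C with monoclonal antibodies (Bcl-2, Bax, cytochrome c, caspase-9/-3, p53, cyclin B1, cdc2). ECL detection; densitometry relative to GAPDH.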

[13] = test system: HL-60; test: Induction of mitochondrial membrane potential loss in human HL60 cells assessed as cell population with mitochondrial membrane potential collapse at 1.2 uM after 48 hrs by JC1 staining-based flow cytometry analysis (reference value: 7.65%); format: functional
[14] = test system: HL-60; test: Induction of apoptosis in human HL60 cells assessed as increase in p53 protein level at 0.3 to 1.2 uM after 48 hrs by Western blot analysis; format: functional, cell-based; in short: as §1

For `CN1c2ccccc2C(=O)N2CCc3c(n(CCCCC(=O)OCCCCOc4ccc(-c5cc(=S)ss5)cc4)c4ccccc34)C21` (centres undefined), the pIC50 [1] was 6.24, the Activity [2] was 41.81% and the viability at 0.3 µM [3] was 88.7%. The Activity [4] was 15.56%, the Activity [5] was 0.48% and the Activity [6] was 48.08%. For the same molecule, the Activity [7] was 0.11%, the Activity [8] was “Dose-dependent effect” and the Activity [9] was 86.67%. For the same molecule, the Activity [10] was 21.32%, the Activity [11] was 78.68% and the Activity [12] was “Active”. For the same molecule, the Activity [13] was 35.01% and the Activity [14] was “Active”.
